Reference: publication PMC3068019 (EMBO Molecular Medicine, 2010)

Tests used:
[1] = test system: PGC-1α mRNA, Q111 striatal cells; assay: PGC-1α mRNA by quantitative RT-PCR, Q111 cells; assay type: cell-based, mouse
Method in brief: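 Total RNA (2 µg) from Q7/Q111 striatal cells, run either by TaqMan one-step RNA-to-Ct or by Superscript III reverse transcription followed by TaqMan gene expression assays on real-time PCR. Quantified by the delta-delta CT method, normalised to 18S […].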

PGC-1α = conditions: ref Milnerwood et al, 2010; Okamoto et al, 2009; cited from earlier work
HD model mice = conditions: ref Karpuj et al, 2002; Fox et al, 2004; cited from earlier work
DNAJB10 = conditions: ref Karpuj et al, 2002; cited from earlier work
Q111 cells = assay: 3-NP toxicity, LIVE/DEAD viability assay, Q111 cells; assay type: cell-based, mouse
Caspase = conditions: ref Bailey & Johnson, 2006; Jeitner et al, 2005; cited from earlier work
glutathione = conditions: ref Mao et al, 2006; cited from earlier work
Caenorhabditis elegans = conditions: ref Borrell-Pages et al, 2006; cited from earlier work
[2] = test system: DNAJ (HSJ1b), striatal neurons; conditions: ref Borrell-Pages et al, 2006, cited from earlier work
BDNF = conditions: ref Borrell-Pages et al, 2006; cited from earlier work

## CC(/C=C/C(=O)NO)=C\[C@@H](C)C(=O)c1ccc(N(C)C)cc1 [TSA, Trichostatin A]
[1]
  effect on PGC-1α mRNA levels: increased the mRNA levels of PGC-1α

## CC12CC3CC(C)(C1)CC(N)(C3)C2 [memantine]
PGC-1α
  transcriptional dysregulation of PGC-1α induced by extrasynaptic glutamate: appears to prevent transcriptional dysregulation of PGC-1α

## NCCSSCCN [cystamine]
HD model mice
  neuroprotection in HD models: neuroprotective
DNAJB10
  DNAJB10 in treated mice: increased
Q111 cells; not shown, cell line not stated
  protection against 3-NP toxicity: protect against 3-NP toxicity
Caspase
  caspase inhibition: caspase inhibition
glutathione
  glutathione levels: increases levels of the versatile antioxidant glutathione

## CCCC(=O)O [NaBu, Sodium butyrate]
[1]
  effect on PGC-1α mRNA levels: increased the mRNA levels of PGC-1α

## NCCS [cysteamine]
Caenorhabditis elegans
  protection of worms from toxic effects of mhtt: protected worms
[2]
  DNAJB10 levels: normalize DNAJB10 levels
[2]; striatal neurons in vitro
  DNAJ (HSJ1b) transcription and protein levels: increased
BDNF
  trafficking of BDNF: enhanced

## O=C(O)CC[N+](=O)[O-] [3-NP, 3-nitropropionic acid]
Q111 cells; 3-NP 10 mM for 48 h
  toxicity of 3-NP, Q111 compared with Q7 cells: more toxic to Q111 cells than to Q7 cells
